Measurements of several laboratories.
Lines come from different studies, so protocols differ.
Effect on: cell growth or viability

SMILES	cell line	test	setting	quantity	result
COc1cccc(CNC[C@@](C)(O)[C@@H]2CC[C@@H](C)C[C@H]2OCc2ccccc2)c1	HeLa	MTT	30 µM, 72 h	inhibition	97.9%
O=C(/C=C/c1cccc(F)c1)Nc1cc(-c2ccnc(N3CCC(O)CC3)c2)ccn1	HeLa	MTT	5 µM	inhibition	85%
C[C@@H]1CC[C@@H]([C@](C)(O)Cn2cnc3ccccc32)[C@H](OCc2ccccc2)C1	HeLa	MTT	10 µM, 72 h	inhibition	32.1%
Cc1cccc(/C=C/C(=O)Nc2cc(-c3ccnc(N4CCC(O)CC4)c3)ccn2)c1	HeLa	MTT	5 µM	inhibition	74.2%
C=CC(=O)NC1CCN(c2ncc3ncnc(Nc4ccc(Oc5ccc6c(c5)ncn6C)c(C)c4)c3n2)CC1	HPAC			EC50	0.0351 µM
Cc1nc(N(C)c2ccc3c(c2)/C(=C/c2ccccc2Cl)C(=O)N3C)c2ccccc2n1	H22	MTT		IC50	8.98 µM
Cc1c(C(=O)O)ccc2c3n(nc12)[C@@H]1[C@H](C3)N(CC2CC2)[C@@]2(C(=O)Nc3cc(Cl)ccc32)[C@H]1c1cccc(Cl)c1F	U2OS			GI50	> 0.09 µM
C[C@@H]1CC[C@@H]([C@](C)(O)CNCc2cccc(F)c2)[C@H](OCc2ccccc2)C1	HeLa	MTT	10 µM, 72 h	inhibition	72.5%
O=C(C=Cc1ccccc1)Nc1cccc(-c2ccnc(N3CCOCC3)c2)c1	HeLa	MTT	5 µM	inhibition	28.4%
Cc1nc(Nc2ccc3c(c2)CC(=O)N3)c2ccccc2n1	H22	MTT		IC50	10.5 µM
Cc1cc(NC(=O)C=Cc2ccccc2)cc(-c2ccnc(N3CCC(O)CC3)c2)c1	HeLa	MTT	5 µM	inhibition	26.6%
CC1(C)CCC2(CC1)N[C@@H](C(=O)N[C@@H]1CC[C@@H](C(N)=O)OC1)[C@H](c1ccnc(Cl)c1F)[C@]21C(=O)Nc2cc(Cl)ccc21	U2OS	resazurin	72 h	GI50	> 1 µM
COc1ccc(CNC[C@](O)(COCc2ccc(OC)cc2)[C@@H]2CC[C@@H](C)C[C@H]2OCc2ccc(OC)cc2)cc1	HeLa	MTT	10 µM, 72 h	inhibition	96.9%
Cc1cccc(/C=C/C(=O)Nc2cccc(-c3ccnc(N4CCOCC4)c3)c2)c1	HeLa	MTT	5 µM	inhibition	24.1%
Cc1nc(Nc2ccc3c(c2)/C(=C/c2ccccc2Cl)C(=O)N3)c2ccccc2n1	H22	MTT		IC50	2.14 µM
COc1ccc(CNC[C@@](C)(O)[C@@H]2CC[C@@H](C)C[C@H]2OCc2ccccc2)cc1	HeLa	MTT	30 µM, 72 h	inhibition	98.9%
Cc1nc(Nc2ccc3c(c2)C(C)(C)C(=O)N3C)c2ccccc2n1	H22	MTT		IC50	24.1 µM
COc1ccc(COC[C@@](O)(CNCc2ccc(F)cc2)[C@@H]2CC[C@@H](C)C[C@H]2OCc2ccc(OC)cc2)cc1	HeLa	MTT	10 µM, 72 h	inhibition	95%
Cc1cccc(/C=C/C(=O)Nc2cccc(-c3ccnc(N4CCC(O)CC4)c3)c2)c1	HeLa	MTT	5 µM	inhibition	54.9%
